Source: PubChem (several laboratories)
CSN deneddyl inh = inhibitors of human CSN-mediated cullin deneddylation | Q92905 | Purified CSN, SCF-Nedd8-OG deneddylation, fluorescence polarization | inhibition, % at 12.5 µM | 0.38% of 360,000 active;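 active = pattern-corrected inhibition above about 35%, with an unprinted fluorescence ratio check between 0.5 and 1.5, limit read from the data, passing the limit was not always enough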
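Assay system: purified human Csn5 enzyme expressed in HEK293T cells; Input: 0.24 nM Csn5 enzyme, final concentration; Reagent: 10 nM SCFSkp2-Nedd8OG; Compound dosing: 12.5 µM single point; Times: reaction 90 min, room temperature; Technique: fluorescence polarization readout.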
Rpn11 inh = Rpn11 (human) deubiquitinase inhibition. AID 588493. 0.59% of 360,000 active. human 26S proteasome, Ub4-pepOG fluorescence polarization; 20S core pre-blocked with epoxomicin. inhibition, % at 20 µM;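 active = inhibition at 20 µM, scaled to each plate's controls, above about 33%, limit read from the data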
IDE cell inh = inhibitors of human insulin-degrading enzyme in cells; inhibition, % at 5.59 µM; HEK cells, FAbetaB cleavage, fluorescence polarization; 0.41% of 320,000 active; AID 434962;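 active = percent inhibition above the average of all tested compounds plus 3 SD, set per screening campaign, cut at about 16% in these data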;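 also: IDE supplied by intact live HEK cells; FP after avidin binding of uncleaved biotin substrate so inhibition keeps polarization high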
IDE cell activ = activators of human insulin-degrading enzyme in cells; P14735; 0.073% of 340,000 active; activation, % at 5.96 µM; HEK cells, FAbeta-B cleavage, fluorescence polarization; 0% vehicle, 100% cell-free pure enzyme wells;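 active = activation above the mean of all tested compounds plus 3 SD, set per screening campaign, cut at about 17% in these data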
HNF4A DNA FP = change in binding of human HNF4 alpha to DNA; HNF4a-FITC DNA binding, fluorescence polarization, 1 h; activity change, % at 10 µM; 0.3% of 360,000 active; AID 1224865; in the data active = activity change above about 30%, passing the limit was not always enough
TPT1 inhibitor = C. albicans TPT1 enzyme inhibition; recombinant caTPT1, FP RNA substrate dephosphorylation; inhibition, % at 5 µM; 0.81% of 300,000 active;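 active = inhibition above the mean of all tested compounds plus 3 SD, set per screening campaign, cut at about 24% in these data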
TPT1 inh confirm = TPT1 (C. albicans) inhibition, confirmation | recombinant caTPT1, fluorescence polarization, RNase T1 coupled | 74% of 2,400 active | AID 2149 | inhibition, % at 5 µM | shares compounds with TPT1 inhibitor;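 active = inhibition above the primary screen limit, the mean inhibition of all tested compounds plus 3 SD, cut at about 25% in these data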
RNase T1 inh = RNase T1 inhibition in TPT1 counter-screen | shares compounds with TPT1 inhibitor | RNase T1 cleavage, fluorescence polarization, 1536-well | inhibition, % at 5 µM | 83% of 2,400 active;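 active = inhibition above the solvent-only control well mean plus 3 SD, limit set per screening run, cut at about 23% in these data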;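 also: inhibitors block cleavage so intact labeled substrate keeps polarization high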
A number is an active result; n = inactive; x = no result shown; + = active, no number. Most compounds without a hit are left out; they make up all but 1.7% or so of the library.

SMILES	CSN deneddyl inh	Rpn11 inh	IDE cell inh	IDE cell activ	HNF4A DNA FP	TPT1 inhibitor	TPT1 inh confirm	RNase T1 inh
CCn1c(C)c(C2=CCN(S(=O)(=O)c3ccccc3)CC2)c2ccccc21	n	n	n	n	n	27.6	n	28.5
O=[N+]([O-])c1ccc(N/N=C/c2cccc(O)c2O)cc1	n	n	n	n	n	51	60	74
COc1cc2c3nnc(-c4ccc(F)cc4)c-3cn(Cc3cccc(C)c3)c2cc1OC	n	n	n	n	n	n	x	x
O=C1/C(=C/c2ccc(Br)cc2)Oc2cc(O)ccc21	n	n	n	n	n	63	77	79
CC1=Nc2ccc3ccccc3c2C1(C)C	35	x	n	n	n	85	44	55
Nc1nc(SCC(=O)Nc2ccc3c(c2)OCO3)n[nH]1	n	n	n	n	n	40.6	n	n
Cc1cnc(Sc2ncccc2[N+](=O)[O-])nc1	n	n	n	n	n	n	x	x
C(=N\NC1=Nc2cccc3cccc1c23)/c1ccccc1	n	n	n	n	n	26.3	41.8	57.7
O=C(CCNc1ccc(Cc2ccncc2)cc1)c1ccc([N+](=O)[O-])cc1	n	n	n	n	n	n	x	x
O=C1c2ccccc2S(=O)(=O)c2cc(N3CCC4(CC3)OCCO4)ccc21	x	x	n	x	x	30.4	45.2	55.9
CC1(C)CC(=O)C=C(NNC(=O)c2ccccc2O)C1	n	n	n	n	n	38.8	46.2	57.4
Cc1ccc(C(C)C)c(OCC(=O)N2CCN(c3ncccn3)CC2)c1	n	n	n	n	n	x	x	x
COc1ccc(NC2=Nc3cccc4cccc2c34)cc1OC	n	n	n	n	n	33.1	31.2	39.5
CN(C)CCCn1c(N)c(C#N)c2nc3ccccc3nc21	n	x	n	x	n	26	30	43
O=C(O)c1cccc(CN2C(=O)c3ccccc3C2=O)c1	n	n	n	n	n	n	x	x
CCCCCN1C=CC=C/C1=C\C=C(C#N)C#N	n	n	n	x	n	41	44	58
CN(C)S(=O)(=O)c1cc(NC(=O)CN2CCCc3ccccc32)ccc1Cl	n	x	n	n	n	46.5	51.0	61.4
COc1ccc(C(=O)Nc2nnc(CC(=O)N/N=C/c3ccc(O)cc3O)s2)cc1	n	n	n	n	n	52.9	81.3	82.5
O=C(O)CCn1cc(/C=C2\SC(=S)NC2=O)c(-c2ccccc2)n1	n	n	n	x	n	54.2	n	n
Cc1sc(NC(=O)c2sc3nc4c(C)cccc4cc3c2N)c(C#N)c1C	n	n	n	n	n	25.4	29.7	43.3
CC1(C(=O)NC2CCCC2)CCC(=O)N1C1CCN(Cc2ccccc2)CC1 (stereo not given)	n	n	x	x	n	x	x	x
CN(C(=O)COC(=O)c1ccc2c(c1)OCO2)c1c(N)n(Cc2ccccc2)c(=O)[nH]c1=O	n	n	n	n	n	n	x	x
Cc1nc(SCc2ccc(F)cc2)n[nH]1	n	n	n	n	n	n	x	x
CCCCC1CC(CSc2ncn[nH]2)OC1=O (stereo not given)	n	n	n	n	n	n	x	x
CN(C)S(=O)(=O)c1ccc(NC(=O)CN2CCCc3ccccc32)cc1	n	x	n	n	n	51.0	41.7	54.1
SMILES	CSN deneddyl inh	Rpn11 inh	IDE cell inh	IDE cell activ	HNF4A DNA FP	TPT1 inhibitor	TPT1 inh confirm	RNase T1 inh
COCCCNC(=O)/C=C/c1ccc(Cl)cc1Cl	n	n	n	n	n	n	x	x
CC(=O)c1ccc(Nc2ccc([N+](=O)[O-])c3nonc23)cc1	n	n	n	n	n	29.5	36.6	52.3
Cc1cc(/C=C2\SC(=S)NC2=O)c(C)n1C1CC1	n	x	n	n	56	74	107	117
Cc1cccc(N2CCN(C(=O)Cc3ccc(-n4c(=O)[nH]c5ccsc5c4=O)cc3)CC2C)c1 (stereo not given)	n	n	n	n	n	n	x	x
CCN(CC(=O)Nc1ccccc1C(F)(F)F)C(=O)c1ccc(-n2nc(C)c(CCC(=O)OC)c2C)cc1	n	n	x	n	n	x	x	x
COc1ccc(O)c(C(=O)c2cc(C#N)c(=O)n(-c3ccc(Cl)cc3)c2)c1	35.7	x	n	n	n	48.0	61.7	59.7
COc1ccc(C2NC3=C(CCCC3)C(C#N)(C#N)C2(C#N)C#N)cc1 (stereo not given)	x	x	n	x	x	33.4	34.3	47.4
COc1cc(CNCCCO)ccc1OCC(=O)NC(C)(C)C	n	n	n	n	n	n	x	x
CC(=O)Nc1ccc(N(C(=O)Cn2nnc3ccccc32)C(C(=O)NC2CCCC2)c2ccc(O)c(O)c2)cc1 (stereo not given)	n	n	n	n	n	n	x	x
O=c1[nH]c(Nc2ccccc2Cl)cc2ccccc12	n	n	n	n	n	n	x	x
NS(=O)(=O)c1cnccc1Nc1ccc(Cl)c(Cl)c1	n	n	n	n	n	n	x	x
O=S(=O)(c1ccc(NC(=S)N/N=C/c2ccc(Oc3ccccc3)cc2)cc1)N1CCOCC1	n	n	n	n	n	n	x	x
CCN1C(=O)/C(=C/C2=Cc3ccccc3OC2C)SC1=S (stereo not given)	n	x	n	x	90.7	42.6	92.9	98.3
CCCCCCN(C(=O)CCl)c1ccccc1	n	n	n	n	n	n	x	x
COc1cc(/C=C(\C#N)c2nn(CCO)c(N)c2C#N)cc(OC)c1OC	n	n	n	n	n	n	x	x
Oc1ccc2ccccc2c1C=Nc1ccc(N2CCOCC2)cc1	x	x	n	x	x	76	67	86
CCC(=O)Nc1c(C#N)c2nc3ccccc3nc2n1-c1ccccc1C	n	n	n	n	n	n	x	x
COc1ccccc1NC(=O)Nc1nc(CC(=O)Nc2cccc(F)c2)cs1	n	n	n	n	n	n	x	x
CN1/C(=C\C(=S)NC(=O)c2ccc([N+](=O)[O-])cc2)C(C)(C)c2ccccc21	n	n	n	n	n	n	x	x
CC(C)(C)OC(=O)N/N=C/c1ccc(N2CCOCC2)s1	n	x	n	n	41.7	26.3	93.5	104.6
COc1cc2c(cc1NC(=O)CSc1nnc(Cc3cccs3)n1Cc1ccco1)oc1ccccc12	n	n	n	n	n	n	x	x
C=Cc1ccc(N=Cc2c(O)ccc3ccccc23)cc1	39	x	n	n	n	40	129	133
